Data as given in ChEMBL document CHEMBL3271971, “Antineoplastic and biochemical properties of arylsulfonylhydrazones of 2-formylpyridine N-oxide” (J Med Chem, 1976).

Assays:
[1] = system: Mus musculus; experiment: Effect on RNA synthesis in tumor of CD-1 mouse allografted with mouse S180A cells assessed as [3H]-uridine incorporation at 40 mg/kg, ip pretreated for 1 hr followed by radiotracer-addition measured after 1 hr relative to control; assay type: functional; conditions: route intraperitoneal
Outline: (§1)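 Sarcoma 180 ascites cells implanted 6 days earlier. Mice received a single ip dose of 10–80 mg/kg, then 1 h later an ip tracer: 200 μg thymidine-3H, 200 μg uridine-3H or 125 μg DL-leucine-14C. Tracer was incorporated for 1 h. Specific activity of tumor-cell DNA, RNA or protein is expressed as % of untreated controls. Values are means of 4-16 mice, each analyzed separately.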

[2] = system: Mus musculus; experiment: Effect on protein synthesis in tumor of CD-1 mouse allografted with mouse S180A cells assessed as [14C]-leucine incorporation at 80 mg/kg, ip pretreated for 1 hr followed by radiotracer-addition measured after 1 hr relative to control; assay type: functional; conditions: route intraperitoneal; outline: as §1
[3] = system: Mus musculus; experiment: Effect on DNA synthesis in tumor of CD-1 mouse allografted with mouse S180A cells assessed as [3H]-thymidine incorporation at 80 mg/kg, ip pretreated for 3 hrs followed by radiotracer-addition measured after 1 hr relative to control; assay type: functional; conditions: route intraperitoneal
Outline: (§2)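 Mice bearing 6-day Sarcoma 180 ascites implants received a single ip dose of 80 mg/kg. At the stated pretreatment time they were given ip tracer: 200 μg thymidine-3H, 200 μg uridine-3H or 125 μg DL-leucine-14C. After 1 h of incorporation, specific radioactivity of DNA, RNA or protein was read as % of control incorporation.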

[4] = system: Mus musculus; experiment: Effect on DNA synthesis in tumor of CD-1 mouse allografted with mouse S180A cells assessed as [3H]-thymidine incorporation at 80 mg/kg, ip pretreated for 6 hrs followed by radiotracer-addition measured after 1 hr relative to control; assay type: functional; conditions: route intraperitoneal; outline: as §2
[5] = system: Mus musculus; experiment: Effect on RNA synthesis in tumor of CD-1 mouse allografted with mouse S180A cells assessed as [3H]-uridine incorporation at 80 mg/kg, ip pretreated for 12 hrs followed by radiotracer-addition measured after 1 hr relative to control; assay type: functional; conditions: route intraperitoneal; outline: as §2
[6] = system: Mus musculus; experiment: Effect on protein synthesis in tumor of CD-1 mouse allografted with mouse S180A cells assessed as [14C]-leucine incorporation at 80 mg/kg, ip pretreated for 3 hrs followed by radiotracer-addition measured after 1 hr relative to control; assay type: functional; conditions: route intraperitoneal; outline: as §2
[7] = Antineoplastic activity against mouse S180A cells allografted in CD-1 mouse assessed as average survival at maximum effective dose administered qd for 6 days (reference value: 12.5 +/- 0.3 days); assay type: functional
Outline: (§3)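 Sarcoma 180 ascites cells were transplanted from a donor mouse bearing a 7-day tumour. Each agent was tested at 10–60 mg/kg/day, once daily for six consecutive days, starting 24 h after transplantation, in groups of 5–10 mice. Pooled untreated controls totalled 40 mice. Mice surviving beyond 50 days were counted as 50-day survivors, and body-weight change over therapy served as the toxicity index.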

[8] = Antineoplastic activity against mouse S180A cells allografted in CD-1 mouse assessed as maximum dose required for increase in mouse survival administered qd for 6 days; assay type: functional
[9] = system: Mus musculus; experiment: Toxicity in CD-1 mouse allografted with mouse S180A cells assessed as change in body weight at maximum effective dose administered qd for 6 days (reference value: 23.2%); assay type: organism-based; conditions: 144 h
[10] = Antineoplastic activity against mouse S180A cells allografted in CD-1 mouse assessed as mouse survival at maximum effective dose administered qd for 6 days measured for 50 days relative to control; assay type: functional; outline: as §3
[11] = system: Mus musculus; experiment: Toxicity in CD-1 mouse allografted with mouse S180A cells assessed as change in body weight at 20 mg/kg administered qd for 6 days (reference value: 23.2%); assay type: organism-based; set-up: dose 20 mg/kg; conditions: in vivo, 144 h
[12] = system: Mus musculus; experiment: Toxicity in CD-1 mouse allografted with mouse S180A cells assessed as change in body weight at 60 mg/kg administered qd for 6 days (reference value: 23.2%); assay type: organism-based; set-up: dose 60 mg/kg; conditions: in vivo, 144 h
[13] = Antineoplastic activity against mouse S180A cells allografted in CD-1 mouse assessed as average survival at 20 mg/kg administered qd for 6 days (reference value: 12.9 +/- 1.2 days); assay type: functional
Outline: (§4)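 Ascitic tumours were transplanted from an appropriate donor mouse carrying a 7-day tumour growth. Drug was given at 10–60 mg/kg/day for six consecutive days. Sensitivity was judged by prolongation of survival time relative to untreated tumour-bearing controls. Mice were weighed throughout, and percentage weight change from onset to end of therapy indicated toxicity.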

[14] = Antineoplastic activity against mouse S180A cells allografted in CD-1 mouse assessed as mouse survival at 20 mg/kg administered qd for 6 days measured for 50 days relative to control; assay type: functional; outline: as §4
[15] = system: Mus musculus; experiment: Toxicity in CD-1 mouse allografted with 1-formylisoquinoline thiosemicarbazone-resistant mouse S180A cells assessed as change in body weight at 40 mg/kg administered qd for 6 days (reference value: 29.6%); assay type: organism-based; set-up: dose 40 mg/kg; conditions: in vivo, 144 h
Outline: (§5)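 Ascitic tumors were transplanted from a donor mouse bearing a 7-day tumor. Daily doses were given for six consecutive days. Percentage body-weight change from onset to termination of therapy served as the index of drug toxicity.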

[16] = system: Mus musculus; experiment: Toxicity in CD-1 mouse allografted with 1-formylisoquinoline thiosemicarbazone-resistant mouse S180A cells assessed as change in body weight at 60 mg/kg administered qd for 6 days (reference value: 29.6%); assay type: organism-based; set-up: dose 60 mg/kg; conditions: in vivo, 144 h; outline: as §5
[17] = system: Mus musculus; experiment: Toxicity in BDF1 mouse allografted with mouse L1210 cells assessed as change in body weight at 40 mg/kg administered qd for 6 days (reference value: 13.6%); assay type: organism-based; set-up: dose 40 mg/kg; conditions: in vivo, 144 h; outline: as §5
[18] = system: L1210; experiment: Antineoplastic activity against mouse L1210 cells allografted in BDF1 mouse assessed as average survival at 40 mg/kg administered qd for 6 days (reference value: 8.2 +/- 0.4 days); assay type: functional; outline: as §4
[19] = system: Mus musculus; experiment: Toxicity in CD-1 mouse allografted with mouse EAC cells assessed as change in body weight at 40 mg/kg administered qd for 6 days (reference value: 26.8%); assay type: organism-based, Ehrlich; set-up: dose 40 mg/kg; conditions: in vivo, 144 h; outline: as §5
[20] = system: Mus musculus; experiment: Toxicity in CD-1 mouse allografted with mouse EAC cells assessed as change in body weight at 60 mg/kg administered qd for 6 days (reference value: 26.8%); assay type: organism-based, Ehrlich; set-up: dose 60 mg/kg; conditions: in vivo, 144 h; outline: as §5
[21] = system: Ehrlich; experiment: Antineoplastic activity against mouse EAC cells allografted in CD-1 mouse assessed as mouse survival at 20 mg/kg administered qd for 6 days measured for 50 days relative to control; assay type: functional; outline: as §4
[22] = system: Mus musculus; experiment: Toxicity in C3H mouse allografted with mouse Hepa129 cells assessed as change in body weight at 60 mg/kg administered qd for 6 days (reference value: 13.5%); assay type: organism-based; set-up: dose 60 mg/kg; conditions: in vivo, 144 h; outline: as §5
[23] = Antineoplastic activity against mouse Hepa129 cells allografted in C3H mouse assessed as average survival at 20 mg/kg administered qd for 6 days (reference value: 18 +/- 0.6 days); assay type: functional; outline: as §4
[24] = Antineoplastic activity against mouse Hepa129 cells allografted in C3H mouse assessed as average survival at 40 mg/kg administered qd for 6 days (reference value: 18 +/- 0.6 days); assay type: functional; outline: as §4
[25] = Antineoplastic activity against mouse Hepa129 cells allografted in C3H mouse assessed as average survival at 60 mg/kg administered qd for 6 days (reference value: 18 +/- 0.6 days); assay type: functional; outline: as §4
[26] = system: Mus musculus; experiment: Effect on DNA synthesis in tumor of CD-1 mouse allografted with mouse S180A cells assessed as [3H]-thymidine incorporation at 10 mg/kg, ip pretreated for 1 hr followed by radiotracer-addition measured after 1 hr relative to control; assay type: functional; conditions: route intraperitoneal; outline: as §1

Cc1ccc(S(=O)(=O)N/N=C/c2cccc[n+]2[O-])cc1
Activity [1]: 65%
Activity [2]: 73%
Activity [3]: 53%
Activity [4]: 63%
Activity [5]: 102%
Activity [6]: 70%
Survival [7]: 38.4 days
Activity [8]: 60 mg/kg
Activity [9]: -8%
Survival [10]: 0%
Activity [11]: 21.6%
Activity [12]: -8%
Survival [13]: 24.9 days
survival at 20 mg/kg [14]: 10%
Activity [15]: 3.4%
Activity [16]: 0%
Activity [17]: 2.8%
Survival [18]: 9.2 days
Activity [19]: -3.3%
Activity [20]: -1.8%
survival at 20 mg/kg [21]: 10%
Activity [22]: -1.6%
Survival [23]: 22.2 days
Survival [24]: 24.8 days
Survival [25]: 29.4 days
Activity [26]: 71%
